# Only a selection was taken, and hits are over-represented in it overall.
# bCat KO growth = beta-catenin-lacking colon tumor cell growth suppression; viability, % at 10 µM; HCT116 beta-catenin knockout viability, CellTiter-Glo, 60 h; stronger effect = lower value; AID 818; 1.5% of 140,000 active;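 active = viability at or under a set limit, the compound median less 4 SD, cut at about 6% in these data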;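 also: 0% = Hyamine 1622 control at 20 µM and 100% = untreated cell control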
# HUVEC prolif 384 = blocks proliferation of human endothelial cells. HUVEC proliferation, CellTiter-Glo luminescence, 72 h; stronger effect = lower value. viability, % at 10 µM (by protocol). 1.1% of 86,000 active. AID 648;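 active = viability at or below 30%; inactive = viability above 30%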;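 also: 100% = median luminescence of DMSO-only cell control wells on each plate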
# H69AR growth 86K = growth inhibitors of human H69AR lung tumor cells. H69AR lung tumor viability, ATP luminescence, 72 h; stronger effect = lower value. viability, % at 10 µM. 6% of 85,000 active;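 active = viability at or below 40%; inactive = viability above 40%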;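 also: multidrug resistant small cell line overexpressing MRP-1 efflux transporter; 100% = mean luminescence of untreated control wells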
# Lung fibro prol = blocks proliferation of human lung fibroblasts. LL 47 human lung fibroblast viability, ATP luminescence; stronger effect = lower value. viability, % at 10 µM. 1.1% of 85,000 active;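 active = viability at or below 50% in the single dose screen; inactive = viability above 50%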;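 also: compound exposure lasted 72 h before the ATP readout; 100% = median luminescence of untreated cell-only wells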
#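 Test system: LL 47 human lung fibroblasts; Quantity: 1,150 cells/well; Buffer or medium: IMEM plus 15% FBS; Dosing: tenfold compound dosing solution, DMSO at 0.1%; Timing: overnight cell rest, 72 h compound treatment at 37 °C; Detection: ATP-based CellTiter-Glo luminescent readout; Read-out basis: viability percentage against median untreated-cell control; Controls: cell-only wells, no compound.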
# PTEN del growth = growth suppressors of cells with PTEN tumor suppressor deletion; HCT116 PTEN-null viability, CellTiter-Glo, 60 h; stronger effect = lower value; viability, % at 10 µM; 1.2% of 140,000 active; AID 827;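 active = viability at or below a set limit, 4 SD under the median of all tested compounds, cut at about 3.7% in these data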;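 also: PTEN knockout HCT116 line with beta catenin targeted HCT116 as companion control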
# Numbers without * were called inactive; . = no result shown.
SMILES,bCat KO growth,HUVEC prolif 384,H69AR growth 86K,Lung fibro prol,PTEN del growth
O=C(COC(=O)c1n[nH]c2ccccc12)NC(=O)NC12CC3CC(CC(C3)C1)C2,21.9,69.1,17.2*,81.0,1.4*
CCOC(=O)c1cnc(-n2nc(C)cc2C)nc1NCc1ccccc1,8.9,69.6,2.4*,73.4,14.8
CCCCOc1ccc(C(=O)NNC(=S)NC(=O)CC)cc1,4.5*,.,.,.,4.8
CCOC(=O)c1c2ccc(OCC(=O)N/N=C/c3ccc(C)cc3)cc2n2ccccc12,1.5*,.,.,.,1.6*
CCCCOc1ccc(N2C(=O)CC(NCCc3ccc(S(N)(=O)=O)cc3)C2=O)cc1 (configuration not stated),100.0,87.4,89.2,100.1,113.6
Cc1cc(-c2nn3c(-c4ccccc4)nnc3s2)c2ccccc2n1,67.1,77.0,77.2,99.2,57.8
COc1cc(CNc2ccc3[nH]c(=O)[nH]c3c2)cc(Br)c1OCC(=O)NC(C)(C)C,85.2,86.0,9.9*,81.6,88.1
CCOC(=O)c1c(NC(=O)CSc2nnnn2-c2ccc3c(c2)OCO3)sc(C)c1C,91.6,83.9,60.5,91.9,89.1
C=CCCCCCCCCc1nc(=S)[nH][nH]1,109.8,94.3,20.9*,90.6,101.1
CCCNC(=O)CSc1nc(-c2cccs2)cc(C(F)(F)F)n1,89.6,100.2,88.0,96.8,75.7
Cn1c(C(=O)N2CCN(c3ccccn3)CC2)cc2c(=O)n(C)c3ccccc3c21,.,93.1,74.2,90.7,.
Cc1ccc(SCCOCCN2CCc3ccccc3C2)cc1,57.9,.,.,.,62.4
CSc1nc(-c2ccccc2)nn1C(=O)c1ccc(C)cc1,102.9,.,.,.,100.0
CC(=O)c1cc(-c2ccccc2)n(CC(=O)Nc2cccc(C)c2)c1C,77.3,.,.,.,77.6
C[N+]1(C2CCC3CCCC2C3O)CCCC1 (configuration not stated),96.8,.,.,.,93.6
Clc1ccc2c(c1)C(c1cccs1)=NNC(c1cccnc1)=N2,78.2,.,.,.,83.6
O=C(Nc1ccc2c(c1)CCC2)c1cnn2c1NC(c1ccco1)CC2C(F)(F)F (configuration not stated),74.6,54.7,30.4*,36.7*,69.1
CCC(Sc1nc2cc(OC)c(OC)cc2c2nc(C)nn12)C(=O)NCc1ccco1 (configuration not stated),.,86.6,96.8,93.2,.
COc1ccc(Cl)c(N2CCN(CCCNC(=O)Nc3ccc(C)cc3)CC2)c1,20.9,10.3*,90.2,92.9,24.6
Cc1ccc2c(Cl)cc(Cl)c(OCC(=O)NCc3ccco3)c2n1,57.7,82.9,51.7,87.1,52.3
O=C(Nc1ccccc1)c1ccc(NCc2ccco2)c(S(=O)(=O)N2CCOCC2)c1,73.6,85.5,39.3*,94.2,89.0
COc1ccc(CC(=O)Nc2ccc(C(=O)Nc3ccccc3C(=O)O)cc2)cc1OC,97.6,.,.,.,107.3
C=CCn1c(SCC(=O)Nc2sccc2C(N)=O)nc2ccccc2c1=O,75.5,58.7,31.3*,87.6,76.4
O=C(CCNc1ccc(F)cc1)c1ccco1,64.4,74.7,1.1*,91.1,52.0
COc1cc(/C=c2\s/c(=C(/C#N)C(=O)N3CCCC3)n(-c3ccccc3)c2=O)ccc1O,64.0,12.5*,10.4*,77.4,27.7
SMILES,bCat KO growth,HUVEC prolif 384,H69AR growth 86K,Lung fibro prol,PTEN del growth
Cc1ccc(C)c(N2CCN(C(=O)Cc3cn(C)c4ccccc34)CC2)c1,84.3,81.8,69.5,96.9,84.1
COc1ccc(Cn2c(C)c(C)c(C#N)c2NC(=O)Nc2cccc(Cl)c2)cc1,79.1,61.0,36.2*,93.2,78.7
O=C(N/N=C/c1c(Cl)cccc1Cl)c1ccc(F)cc1,98.3,.,.,.,91.9
CC1(NC(=O)CC[N+](C)(C)CCO)CS(=O)(=O)CC1S(=O)(=O)[O-] (configuration not stated),93.3,.,.,.,96.6
CC(=O)c1sc(NC(=O)C(C)(C)C)nc1C,90.5,90.0,90.6,111.6,109.3
CCOc1ccc(NCc2nnc(SCC(=O)Nc3nc(-c4ccccc4)cs3)n2-c2ccccc2)cc1,1.3*,.,.,.,1.0*
CCCCn1c(N)nc2ccccc21,72.9,92.8,89.4,102.0,82.1
COc1ccc(S(=O)(=O)Nc2cc(Sc3ncn[nH]3)c(O)c3ccccc23)cc1,1.7*,.,.,.,2.5*
Cc1cc(C)nc(N=Nc2c(O)n(Cc3ccc(Cl)cc3)c3ccccc23)n1,56.2,.,.,.,38.5
Brc1ccc(-c2nc(N/N=C/c3cccnc3)c3ccccc3n2)cc1,49.8,61.4,10.6*,59.8,39.1
CC(=O)N1CCc2cc(S(=O)(=O)N3c4ccccc4CC3C)ccc21 (configuration not stated),87.0,59.4,19.6*,58.5,98.5
CN1CCc2c(sc3c2C(=O)NC(c2ccc(-c4cccc(Cl)c4)o2)N3)C1 (configuration not stated),.,48.4,3.3*,93.9,.

# Bioassay records: PubChem BioAssay, SRMLSC
